Bioassay records from PubChem BioAssay.
esBAF inh: Bmi1 luciferase reporter increase in mESCs, primary screen, esBAF inhibitor project, mouse ES cells, Bmi1 luciferase knock-in, single point | 24 h; 100% = twice the neutral-well signal | reporter increase, % at 12.5 µM | actives 2% (n = 350,000) | AID 602393, 2012; in the data active = activation above about 40%;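 note: 0% = median of the plate's neutral control wells and 100% = double that signal; a rise in the Bmi1 reporter signal indicates esBAF inhibition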
Env fusion inh: inhibitors of HIV-1 Env-driven cell-cell fusion, primary screen, HeLa-JRFL effector, CEM21 target cells, luciferase; inhibition, % at 12.3 µM; actives 1.1% (n = 360,000);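 active = mean replicate inhibition score of at least 50 and every replicate individually at or above 50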;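 note: 0% = plate neutral controls and 100% = maraviroc near 300 nM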
Cneo AK release: Cryptococcus neoformans cell lysis inducers, primary screen, AK release luminescence, single concentration; C. neoformans lysis, adenylate kinase release luminescence, 4 h; normalised: neutral wells 0, clomiphene wells 100; lysis activity, % at 15 µM; actives 0.2% (n = 360,000); AID 651654, 2012;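 active = mean lysis activity across replicates of at least 80%, whatever share of replicates individually reach that level; inactive = mean lysis activity below 80%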
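read-out = cell lysis signal | test system = log-phase Cryptococcus neoformans yeast cells | input = cells at 5 × 10^6 per mL | medium = fresh YPD growth medium | signal = luminescent adenylate kinase detection reagent | timing = 4 h at 37 °C static, read 1 h later | dosing = single dose | controls = Clomiphene as positive lysis control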
Wnt bcat act: Wnt/beta-catenin pathway activators, primary screen, cell-based, plate reader, single point; Wnt/beta-catenin reporter cell assay, activator; activation, % at 9.35 µM; actives 1.2% (n = 300,000); AID 743398, 2014; in the data active = activation above about 30%, passing the limit was not always enough;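 note: 0% = neutral control wells and 100% = positive control wells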
MITF act: activators of MITF-driven TRPM1 promoter reporter, primary screen, cell-based, SK-MEL-5, luciferase, single point; actives 0.75% (n = 300,000); AID 588334, 2011; SK-MEL-5 TRPM1-promoter luciferase, 24 h; % of positive control, neutral wells = 0; activation, % at 12.5 µM;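 active = mean activation of at least 80% with every replicate also reaching 80%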;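 note: 0% = neutral control wells and 100% = parthenolide positive control wells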
ERAP1 inh: human ERAP1 aminopeptidase inhibitors, primary screen, biochemical, single point, plate reader; Endoplasmic reticulum aminopeptidase 1 (Homo sapiens), Q9NZ08; actives 0.15% (n = 340,000); inhibition, % at 10.7 µM; recombinant ERAP1, Leu-AMC fluorescence, 60 min;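 active = mean replicate inhibition of at least 30%, or all replicates individually reaching that 30% level; inactive = mean below 30% and not every replicate reaching it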;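 note: 0% = neutral control wells and 100% = L-leucinethiol positive control wells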
Target sequence (Q9NZ08 whole entry, looked up): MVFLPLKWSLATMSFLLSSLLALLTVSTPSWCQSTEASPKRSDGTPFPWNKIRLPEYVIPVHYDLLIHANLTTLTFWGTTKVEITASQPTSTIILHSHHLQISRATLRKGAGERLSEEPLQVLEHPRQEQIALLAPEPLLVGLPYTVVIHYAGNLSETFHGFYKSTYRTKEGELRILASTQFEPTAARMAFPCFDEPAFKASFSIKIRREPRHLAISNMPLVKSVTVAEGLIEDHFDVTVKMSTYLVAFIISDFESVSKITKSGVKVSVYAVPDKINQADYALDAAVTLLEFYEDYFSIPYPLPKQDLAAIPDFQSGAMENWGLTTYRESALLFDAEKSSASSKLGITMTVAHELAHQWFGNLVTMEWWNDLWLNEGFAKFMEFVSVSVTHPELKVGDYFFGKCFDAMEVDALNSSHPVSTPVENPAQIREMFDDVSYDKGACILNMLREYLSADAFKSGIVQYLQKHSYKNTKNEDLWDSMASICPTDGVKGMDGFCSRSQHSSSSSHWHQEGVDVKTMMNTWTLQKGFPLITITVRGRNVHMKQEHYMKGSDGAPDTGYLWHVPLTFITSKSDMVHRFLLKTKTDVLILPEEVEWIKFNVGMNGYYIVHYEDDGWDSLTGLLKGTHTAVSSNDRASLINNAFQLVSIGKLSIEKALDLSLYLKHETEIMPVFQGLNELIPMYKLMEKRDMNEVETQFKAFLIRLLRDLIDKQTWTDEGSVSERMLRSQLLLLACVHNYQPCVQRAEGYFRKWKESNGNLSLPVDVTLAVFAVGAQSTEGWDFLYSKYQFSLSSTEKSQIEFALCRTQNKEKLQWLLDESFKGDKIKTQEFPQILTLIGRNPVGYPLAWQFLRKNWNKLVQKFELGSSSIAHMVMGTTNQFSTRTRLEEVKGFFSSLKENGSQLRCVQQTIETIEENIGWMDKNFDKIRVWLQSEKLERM
* = called active by the depositor; . = no result given; [ ] = dose if it differs, or a comment. A selection: hits, their analogues and other compounds. The true share with any hit is near 3.5%.

SMILES	esBAF inh	Env fusion inh	Cneo AK release	Wnt bcat act	MITF act	ERAP1 inh
Cc1cccc(NC(=O)CSc2ncnc3sc(C)c(C)c23)n1	0	8	5	3	1	-3
CCC(=O)C1CCCN(C(=O)CCc2nnc(-c3ccc4c(c3)OCO4)o2)C1 (stereo unspecified)	33	-9	0	1	21	1
COc1ccc2oc(C(=O)Nc3nc(C)cs3)c(C)c2c1	22	.	-7	51*	79	-1
C=CCn1c(-c2ccc(OC)cc2)nc2ccccc21	41*	.	.	7	19	.
Cc1ccc2[nH]c3c(N4CCN(Cc5ccc6c(c5)OCO6)CC4)ncnc3c2c1	.	40	.	-2	.	.
O=C(C[C@@H]1C[C@@H]2c3cc(NC(=O)C4CCC4)ccc3O[C@@H]2[C@@H](CO)O1)NCCc1ccccc1	2	25[16.7 µM]	0	.	.	1
CCCNC(=O)N1[C@H](CNC(=O)c2ccc(F)cc2)[C@H](c2ccccc2)[C@@H]1CO	0	.	1	.	.	-2
Cc1ccc(NC(=O)Nc2ccc3c(c2)CCC3)c(C)c1	7	0	1	2	23	-6
OC(COc1ccc(Cl)cc1)CN1CCC(Cc2ccccc2)CC1 (stereo unspecified)	-5	6	-2	0	6	-4
CCOC(=O)c1ccc(NC(=O)CCc2nc(-c3ccc(Cl)cc3)no2)cc1	9	59*	0	0	-17	.
C=CCn1c(SCC(=O)NCCc2ccccc2)nc2c([nH]c3ccccc32)c1=O	.	57*	-2	4	-3	-2
CC(C)=CCC[C@](C)(O[C@@H]1O[C@H](CO[C@@H]2O[C@H](CO)[C@@H](O)[C@H](O)[C@H]2O)[C@@H](O)[C@H](O)[C@H]1O)C1CC[C@]2(C)C1C(=O)CC1[C@@]3(C)CC[C@H](O[C@H]4O[C@@H](CO)[C@H](O)[C@@H](O)[C@@H]4O)C(C)(C)C3CC[C@]12C (stereo partly specified)	11	-21	5	-2	1	.
Cc1ccc(S(=O)(=O)Nc2ccc3c(c2)C(=O)N([C@@H](C)CO)C[C@@H](C)[C@H](CN(C)C(=O)CCC(F)(F)F)OCCCC[C@H](C)O3)cc1	3	-45[16.7 µM]	8	.	.	-2
Cc1ccc(-n2ncc3c(=O)n(CC(=O)NC4CCCCC4)cnc32)cc1C	-4	-51	-6	4	-1	.
Cc1noc(C)c1NC(=O)N(C)C[C@@H]1Oc2ccc(NC(=O)NC(C)C)cc2CC(=O)N([C@H](C)CO)C[C@H]1C	-1	-11[16.7 µM]	102*	.	.	-6
Cn1c(CNc2nc3ccccc3n2C)nc2ccccc21	68*	-45	9	21	.	.
Cc1ccc(S(=O)(=O)Nc2ccc3c(c2)CC(=O)N([C@H](C)CO)C[C@H](C)[C@@H](CN(C)C(=O)Nc2ccc4c(c2)OCO4)O3)cc1	5	1[16.7 µM]	-5	.	.	1
OCC1OC(n2ccc3c(NO)ncnc32)C(O)C1O (stereo unspecified)	.	91*	.	-3	-95	1
CC(C)NC(=O)N1[C@H](C(=O)N2CCC(Cc3ccccc3)CC2)[C@@H](CO)[C@@H]2Cn3c(cccc3=O)[C@@H]21	-11	.	3	.	.	4
CN(C)CC(=O)N1CC2(C1)[C@@H](c1ccccc1)[C@@H](CO)N2S(=O)(=O)c1ccccc1	.	.	.	.	.	-1
CC=Cc1ccc2n(c1=O)C[C@H]1[C@H](CO)[C@@H](C(=O)NCCC)[C@@H]2N1CC1CCCC1 (mixture of isomers)	2	-2[16.7 µM]	-1	.	.	0
Cc1noc(C)c1NC(=O)N(C)C[C@H]1Oc2c(NC(=O)NC(C)C)cccc2C(=O)N([C@@H](C)CO)C[C@H]1C	-6	6[16.7 µM]	3	.	.	1
COC(=O)CNC(=O)c1ccccc1	-1	.	4	-1	8	.
Nc1nonc1-c1noc(COc2ccccc2Cl)n1	.	-333	0	43*	113*	.
CC(=O)c1ccc(Oc2ccc(C(C)=O)cc2)cc1	42*	-50	-4	15	32	.
